WT yeast gro inh = growth inhibition of WT yeast, mitochondrial fusion screen; inhibition, % at 10 µM; mitochondrial fusion phenotypic screen, WT strain; actives 2.1% (n = 190,000); in the data active means inhibition above about 58%; tested in S. cerevisiae
ABCB1 block = human ABCB1 inhibition, ABCG2 as counter-screen; inhibition, % at 6.6 µM; CCRF-Adr cells, JC-1 efflux, flow cytometry; actives 0.067% (n = 190,000); in the data active means inhibition above about 40%;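 further: higher value means more JC-1 retained so stronger ABCB1 efflux block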
RAM inhibit = blocks the yeast RAM network; AID 868; inhibition, % at 50 µM; actives 1.8% (n = 190,000); S. cerevisiae dse1pr::URA3 reporter, 5-FOA growth OD615, 2 d; analog-sensitive cbk1-as2 kinase mutant strain;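 active means inhibition above a set limit, 3 SD over mean compound inhibition, cut at about 8.4% in these data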;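 further: inhibition rescues growth on 5-FOA so higher OD means more RAM inhibition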
Lmaj promast = Leishmania major promastigote growth inhibition. actives 9% (n = 200,000). inhibition, % at 10 µM. Leishmania major promastigotes, resazurin fluorescence viability; in the data active means inhibition above about 50%;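 further: promastigotes grown with compound for 44 hours at 28 °C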
ABCG2 block = human ABCG2 inhibition, ABCB1 as counter-screen; actives 0.1% (n = 190,000); AID 1325; inhibition, % at 6.6 µM; IgMXP3 cells, JC-1 efflux, flow cytometry; Q9UNQ0;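 active means inhibition above 80%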
Target sequence (Q9UNQ0 whole entry, looked up): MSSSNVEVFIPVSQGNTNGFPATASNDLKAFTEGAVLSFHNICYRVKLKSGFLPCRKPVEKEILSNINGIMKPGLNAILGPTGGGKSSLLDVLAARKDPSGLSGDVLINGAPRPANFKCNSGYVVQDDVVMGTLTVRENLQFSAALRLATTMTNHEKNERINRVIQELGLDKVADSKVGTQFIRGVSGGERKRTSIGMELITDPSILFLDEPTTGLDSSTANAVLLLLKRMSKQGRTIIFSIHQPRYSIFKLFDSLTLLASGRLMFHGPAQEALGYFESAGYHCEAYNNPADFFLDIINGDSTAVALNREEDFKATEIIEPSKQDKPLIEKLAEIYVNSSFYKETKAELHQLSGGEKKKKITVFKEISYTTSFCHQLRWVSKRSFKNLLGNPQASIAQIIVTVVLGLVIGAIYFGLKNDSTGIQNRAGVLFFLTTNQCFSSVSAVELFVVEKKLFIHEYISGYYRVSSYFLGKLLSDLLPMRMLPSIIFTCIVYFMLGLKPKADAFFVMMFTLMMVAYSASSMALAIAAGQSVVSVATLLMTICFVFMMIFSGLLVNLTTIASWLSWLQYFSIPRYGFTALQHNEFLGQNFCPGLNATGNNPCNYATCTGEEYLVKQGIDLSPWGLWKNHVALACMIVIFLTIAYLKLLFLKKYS
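Incubation: cells with compound and JC-1, 10 min at 25 °C, rotating, no wash / Test system: IgMXP3 (ABCG2) plus far-red-tagged CCRF-Adr (ABCB1) cells / Compound dosing: one concentration, 6.6 µM final / Also added: JC-1 fluorescent substrate / Evaluation: efflux inhibition in percent versus controls / Detection: flow cytometry, 530 nm JC-1 signal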
Large screens that a line does not name were inactive. Sampled rows, rich in hits. Any-hit rate of the full collection: about 12%.

O=C(O)c1ccc(-c2nc(-c3ccc(Cl)c(Cl)c3)cs2)cc1	WT yeast gro inh 74.8
Cc1ccccc1NS(=O)(=O)c1ccc(NC(=O)CSCc2ccc(Br)cc2)cc1	WT yeast gro inh 65.9
CN(C)C(=S)Nn1c(-c2ccccc2)nc2ccccc2c1=O	none
Cc1nc2c(-c3ccc(F)cc3)c(C)nn2c(C)c1CCC(=O)N1CCN(c2ccccc2)CC1	none
COC(=O)c1nn(-c2nc(-c3cccc(OC)c3)cc(C(F)(F)F)n2)cc1[N+](=O)[O-]	Lmaj promast 90
CCOC(=O)c1cccc(NC(=O)/C=C/c2ccc3c(c2)OCO3)c1	none
Cc1cc(Cl)ccc1OCC(=O)NCCC(=O)O	none
COc1ccccc1-n1cnc2cc(NCc3cccs3)ccc21	Lmaj promast 96 (no result: WT yeast gro inh)
N#C/C(=C/c1ccco1)c1nc2ccccc2s1	Lmaj promast 57.0
O=S(=O)(Nc1ccc2c(c1)oc1ccccc12)N1CCCC1	none
CCOc1ccc(NC(=O)C(c2ccccn2)N(C(=O)CCl)c2ccc(F)cc2)cc1 (configuration not stated)	none
CCCCn1c(=O)c(CCC(=O)OCC(=O)Nc2ccc(F)c(Cl)c2)nc2ccccc21	none
CCOc1ccc2c(C)nc(NC3=NC(C)(C)C=C(C)N3)nc2c1	Lmaj promast 101
COc1ccc(C(=O)NC2CCN(C(=O)Nc3ccccc3Cl)CC2)cc1	none
O=C1c2cccc3cccc(c23)C(=O)N1CC1CCCO1 (configuration not stated)	none
O=C(O)CC1SC(=Nc2ccccc2)N(c2ccccc2)C1=O (configuration not stated)	none
COC(=O)c1cc(=O)n(-c2ccccc2)c(=Nc2ccccc2)s1	Lmaj promast 87.0
COCCNC(=O)Nc1ccc2nc(-c3cccs3)c(-c3cccs3)nc2c1	none (no result: WT yeast gro inh)
OCCC1CN(Cc2ccc3nsnc3c2)CCN1CCc1ccccc1 (configuration not stated)	Lmaj promast 84
COc1ccc(NC(=O)CN(c2ccc([N+](=O)[O-])cc2)S(=O)(=O)c2ccccc2)c(OC)c1	Lmaj promast 74.7
CCc1c(O)cc2n(c1=O)-c1ccc(Cl)cc1C2(C)C	Lmaj promast 71
COc1cc2c(cc1OC)C1C(C(=O)Nc3ccccc3N3CCN(C)CC3)c3ccccc3C(=O)N1CC2 (configuration not stated)	none
c1cncc(Cc2cc3ccccc3[nH]2)c1	Lmaj promast 50.3
Cc1nnc2n(Cc3ccccc3)c(=O)c3c4c(sc3n12)COC(C(C)C)C4 (configuration not stated)	Lmaj promast 55.2
COc1cc(CNCC(C)C)c(Br)cc1OCC(=O)NCc1ccccc1	Lmaj promast 96
CCCC(C(=O)NC1CCCC1)N(Cc1ccc2c(c1)OCO2)C(=O)c1snc(C(N)=O)c1N (configuration not stated)	Lmaj promast 54
Cc1sc(NC(=O)CSc2nnc(C(C)C)n2C)c(C#N)c1C	none
S=C1NCCc2ccc(Cl)cc2C1c1ccccc1 (configuration not stated)	WT yeast gro inh 71
O=C(Cn1c(=O)sc2ccccc21)Nc1ccc(S(=O)(=O)N2CCCC2)cc1	Lmaj promast 80.4
O=C(CC1CCC1)NC(c1ccccc1)c1ccccc1	none
Cc1ccc(O)c(C(=O)c2cnc3c(c2)COc2ccc(C)cc2-3)c1	RAM inhibit 8.7
CC1CN(C(=O)Nc2cccc(Cl)c2)C2(CCCCCC2)O1 (configuration not stated)	none
CN1CCN(CC(=O)Nc2nc(-c3ccccc3)cs2)CC1	none
Cc1cccc(C)c1NC(=O)CN(C)CC(=O)Nc1cc(Cl)ccc1C#N	none
COC(=O)C(/C=N/OCc1ccc([N+](=O)[O-])cc1)NC(=O)c1cccc(Cl)c1 (configuration not stated)	none
CCOc1ccc2[nH]c(=O)c(CN(Cc3cccs3)C(CC)c3nnnn3C(C)(C)CC)cc2c1 (configuration not stated)	Lmaj promast 75
Cc1cccc(N=Cc2[nH]c3ccc(Br)c(Cl)c3c2O)c1	none
Cn1c(=O)n(C)c2cc(NS(=O)(=O)c3cccs3)ccc21	none
COc1ccc(NC(NC(=O)c2ccc(OC)cc2)C(Cl)(Cl)Cl)cc1 (configuration not stated)	none
Cc1nc2ccccn2c1C(=O)/C=C/c1cccc([N+](=O)[O-])c1	Lmaj promast 98
COC(=O)C1=CN(CC2CCCO2)C=C(C(=O)OC)C1c1cc(OC)c(OC)c(OC)c1 (configuration not stated)	none
O=C(COc1ccccc1)Nc1ccc(OC(F)(F)C(F)F)c(NC(=O)COc2ccccc2)c1	RAM inhibit 9.8
CCOc1cccc(-c2nnc(SCC(=O)Nc3cc(OC)cc(OC)c3)n2N)c1	none
O=C1/C(=C/c2ccc(O)c(O)c2)SC(=S)N1Nc1ccccc1	Lmaj promast 78
CCCCNC(=O)/C(C#N)=C/c1cccnc1	Lmaj promast 93
COc1ccc(C2=Nn3c(nnc3-c3ccccn3)SC2)cc1OC	none
COCCCNc1nc(-c2ccncc2)nc2ccccc12	none
COc1ccccc1/C=C\C=N\n1c(C2CCCCC2)n[nH]c1=S	WT yeast gro inh 70.3
COc1ccc(CCNC(=O)Cn2c(=O)n(-c3ccc(C)c(F)c3)c(=O)c3sccc32)cc1OC	none
CSc1ccc(CN2CCN(C(=O)c3ccc([N+](=O)[O-])cc3)CC2)cc1	Lmaj promast 69
Cc1cc(C)nc(NN2C(=O)/C(=C/c3ccccc3)SC2=S)n1	none
COc1ccc(/C=N/Nc2nc(N3CCCC3)nc(N3CCCC3)n2)cc1	Lmaj promast 63
O=c1c2c(nc3c(-c4ccccc4)c[nH]n13)CCCC2	Lmaj promast 74
Cc1cccc(N2C(N)=C(C#N)C(C#N)(C#N)C2c2ccccc2)c1 (configuration not stated)	none
O=C(NC1(C(F)(F)F)NC(=O)N(Cc2cccnc2)C1=O)c1ccccc1 (configuration not stated)	none
C=CCn1c(SCC(=O)NCc2ccccc2)nnc1C1CCCCC1	Lmaj promast 78
O=C(CSc1nc2ccccc2[nH]1)Nc1ccc2c(c1)CCC2	Lmaj promast 76
C=CCc1ccc(OCCOc2cccc3ccc(C)nc23)c(OC)c1	none
CC(=O)Nc1ccc(OCC(O)Cn2c3ccccc3c3ccccc32)c(C)c1 (configuration not stated)	Lmaj promast 75
Clc1ccc(SCCCCN2CCNCC2)cc1	Lmaj promast 100.2
Cc1onc(-c2ccccc2Cl)c1C(=O)Nc1cccc(-c2cn3cccnc3n2)c1	RAM inhibit 9.0 (no result: WT yeast gro inh)
CCCSc1ccc2nc(-c3ccccc3)cn2c1	WT yeast gro inh 70
COC(=O)CNC(=O)CSc1nnc(C)c(=O)[nH]1	none
Cc1ccc(/C=N/NC(=O)CC(=O)NCc2cccnc2)cc1	none
O=C(CSCc1ccccc1Cl)Nc1c[nH]c(=O)[nH]c1=O	Lmaj promast 59
CC(NC(=O)Nc1ccccc1)C(c1cccs1)N1CCOCC1 (configuration not stated)	none
Cc1ccc([N+](=O)[O-])cc1NC(=S)NC(=O)C(C)(C)C	none
Cc1ccccc1OCC(=O)NCc1ccccc1	none

From PubChem BioAssay
